Calls of active or inactive are those of the source. No cut-off for these calls is given here.
Columns and labels:
[1] = tested on: Plasmodium falciparum; experiment: Antimalarial activity against chloroquine resistant late schizont Plasmodium falciparum INDO infected in human erythrocytes assessed as inhibition of parasite growth incubated for 12 hrs; type: functional, organism-based; conditions: Erythrocyte
Summary of the method: (§1)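 PfINDO cultures were staged at 0–6 h (rings), 18–22 h (trophozoites), 30–34 h (early schizonts) and 40–44 h (late schizonts) post-invasion. Each was exposed to varying concentrations for 12 h, washed free of compound by centrifugation, and grown 48 h in drug-free medium. IC50 came from growth curves, with untreated culture as 100% and chloroquine-treated culture as 0% growth.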

[2] = Toxicity in mouse assessed as appetite loss at 100 mg/kg, po measured after 45 mins; type: organism-based; conditions: in vivo, 0.75 h
Summary of the method: (§2)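 Acute oral toxicity per OECD 423. Mice were fasted 4 h, given a single 100 mg/kg oral dose, and observed for 45 min for signs of acute toxicity, compared with untreated controls.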

[3] = Toxicity in mouse assessed as change in temperature at 100 mg/kg, po measured after 45 mins; type: organism-based; conditions: in vivo, 0.75 h; summary of the method: as §2
[4] = Toxicity in mouse assessed as effect on eye colour at 100 mg/kg, po measured after 45 mins; type: organism-based; conditions: in vivo, 0.75 h; summary of the method: as §2
[5] = tested on: Plasmodium falciparum; experiment: Antiplasmodial activity against chloroquine resistant schizont stage Plasmodium falciparum INDO infected in human erythrocytes assessed as prevention of schizont rupture at 4.30 uM incubated for 4 hrs by time-kill kinetics based FACS analysis; type: functional, organism-based; conditions: Erythrocyte, dose 4.3 µM
Summary of the method: (§3)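 PfINDO early schizonts (32–36 h post-invasion) and late schizonts (42–45 h post-invasion) were exposed to 5.62 or 4.30 μM for up to 16 h, washed at 4 h intervals, then cultured drug-free to a total of 96 h. Parasitemia was counted by FACS on 10^5 cells at the end of the second cycle; schizont rupture was checked microscopically.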

[6] = tested on: Plasmodium falciparum; experiment: Antiplasmodial activity against artemisinin-resistant early ring stage Plasmodium falciparum Cam3.1R539T infected in human erythrocytes assessed as reduction in parasite growth at 10 times IC50 concentration preincubated for 6 hrs followed by media replacement without compound for 66 hrs and measured after 72 hrs by Giemsa-staining based analysis; type: functional, organism-based; conditions: Erythrocyte
Summary of the method: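 Ring-stage survival assay. PfCam3.1R539T or PfINDO rings (0–3 h post-invasion), 1% parasitemia, 2% haematocrit, were exposed to 10× IC50 for 6 h. Compound was removed by three PBS washes, then cultures were grown 66 h in fresh medium. At 72 h, stage progression was assessed on Giemsa smears and revival by SYBR Green I lysis. Triplicate biological samples.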

[7] = Selectivity index, ratio of CC50 for human HEK293 cells to IC50 of chloroquine resistant Plasmodium falciparum INDO infected in human erythrocytes; type: toxicity, cell-based; conditions: read-out: Ratio CC50/IC50
Summary of the method: (§4)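 Selectivity index = CC50 / PfINDO IC50. CC50 came from MTT assays: 10^4 HEK293 or HUH7 cells per well, seeded overnight and exposed to 0–100 μM for 24 h, then MTT for 4 h at 37 °C with formazan dissolved in DMSO and read at A570. Controls were 0.8% DMSO (full growth) and 10% DMSO (zero growth).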

[8] = Toxicity in mouse assessed as sedation at 100 mg/kg, po measured after 45 mins; type: organism-based; conditions: in vivo, 0.75 h; summary of the method: as §2
[9] = tested on: Plasmodium falciparum; experiment: Antiplasmodial activity against chloroquine resistant ring-stage Plasmodium falciparum INDO infected in human erythrocytes assessed as inhibition of parasite growth incubated for 12 hrs; type: functional, organism-based; conditions: Erythrocyte; summary of the method: as §1
[10] = Selectivity index, ratio of CC50 for human Huh-7 cells to IC50 for antiplasmodial activity against chloroquine resistant Plasmodium falciparum INDO infected in human erythrocytes; type: toxicity, cell-based; conditions: read-out: Ratio CC50/IC50; summary of the method: as §4
[11] = tested on: Plasmodium falciparum; experiment: Antiplasmodial activity against chloroquine resistant schizont stage Plasmodium falciparum INDO infected in human erythrocytes assessed as decrease in parasitemia at 4.30 uM incubated for 4 hrs by time-kill kinetics based FACS analysis; type: functional, organism-based; conditions: Erythrocyte, dose 4.3 µM; summary of the method: as §3
[12] = Binding affinity to Plasmodium falciparum GAP50 assessed as dissociation constant by SPR analysis
Summary of the method: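 GAP50 at 50 μg ml−1 in 10 mM acetate pH 4.5 was amine-coupled (EDC/NHS) onto a CM5 chip. Analytes at several concentrations in 5% DMSO/1× PBS; association 60 s, dissociation 120 s, flow 30 μl min−1. Regeneration with 10 mM glycine pH 3.0 for 30 s. Sensorgrams fitted to a 1:1 Langmuir model giving ka, kd and KD.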

[13] = Toxicity in mouse assessed as lacrimation at 100 mg/kg, po measured after 45 mins; type: organism-based; conditions: in vivo, 0.75 h; summary of the method: as §2
[14] = tested on: Plasmodium falciparum; experiment: Antiplasmodial activity against chloroquine resistant Plasmodium falciparum INDO infected in human erythrocytes assessed as inhibition of parasite growth at 100 uM incubated for 72 hrs by SYBR green I staining based fluorescence plate reader analysis relative to control; type: functional; conditions: Erythrocyte
Summary of the method: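 Single-concentration screen at 100 μM against PfINDO, triplicate wells, 72 h. Final DMSO was 0.4%. Growth was read by SYBR Green I lysis (excitation 485, emission 530 nm) and expressed relative to untreated culture, taken as 100% growth.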

[15] = tested on: Plasmodium falciparum; experiment: Additive antiplasmodial activity against multidrug-resistant Plasmodium falciparum Cam3.1R539T infected in human erythrocytes at 8 times IC50 concentration incubated for 72 hrs in presence of pyrimethamine by SYBR green I staining based fluorescence assay; type: functional, organism-based; conditions: Erythrocyte
Summary of the method: (§5)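 P. falciparum Cam3.1R539T in O+ human erythrocytes, 1% parasitemia, 2% haematocrit. 8× IC50 stocks of test compound and standard drug were mixed at molar ratios 4:1, 3:2, 2:3 and 1:4, then serially diluted two-fold. Plates were incubated 72 h at 37 °C and read by SYBR Green I lysis. Controls were 0.4% DMSO (100% growth) and 4 μM chloroquine (0% growth). ΣFIC = FICA + FICB; <1 synergistic, 1.0–2.0 additive, >2.0 antagonistic.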

[16] = tested on: Plasmodium falciparum; experiment: Antimalarial activity against chloroquine resistant early schizont Plasmodium falciparum INDO infected in human erythrocytes assessed as inhibition of parasite growth incubated for 12 hrs; type: functional, organism-based; conditions: Erythrocyte; summary of the method: as §1
[17] = tested on: Plasmodium falciparum; experiment: Antiplasmodial activity against chloroquine resistant schizont stage Plasmodium falciparum INDO infected in human erythrocytes assessed as prevention of schizont rupture at 5.62 uM incubated for 4 hrs by time-kill kinetics based FACS analysis; type: functional, organism-based; conditions: Erythrocyte; summary of the method: as §3
[18] = tested on: Plasmodium falciparum; experiment: Antiplasmodial activity against chloroquine resistant schizont stage Plasmodium falciparum INDO infected in human erythrocytes assessed as decrease in parasitemia at 5.62 uM incubated for 4 hrs by time-kill kinetics based FACS analysis; type: functional, organism-based; conditions: Erythrocyte; summary of the method: as §3
[19] = tested on: Plasmodium falciparum; experiment: Synergistic antiplasmodial activity against multidrug-resistant Plasmodium falciparum Cam3.1R539T infected in human erythrocytes at 8 times IC50 concentration incubated for 72 hrs in presence of pyrimethamine by SYBR green I staining based fluorescence assay; type: functional, organism-based; conditions: Erythrocyte; summary of the method: as §5
[20] = tested on: Plasmodium falciparum; experiment: Antiplasmodial activity against chloroquine resistant ring stage Plasmodium falciparum INDO infected in human erythrocytes assessed as reduction in parasitemia at 2.25 uM incubated for 12 hrs by time-kill kinetics based FACS analysis relative to control; type: functional, Erythrocyte; parameters: scale not given: the % may be the effect or the level left
Summary of the method: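 PfINDO rings were exposed to 2.25 or 1.79 μM, with compound washed out by centrifugation at 12, 24, 36, 48 or 57 h. Cultures were then grown drug-free to a total of 96 h. Parasitemia at the end of the second cycle was counted by FACS on 10^5 cells.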

[21] = tested on: Plasmodium falciparum; experiment: Synergistic antiplasmodial activity against multidrug-resistant Plasmodium falciparum Cam3.1R539T infected in human erythrocytes at 8 times IC50 concentration incubated for 72 hrs in presence of mefloquine by SYBR green I staining based fluorescence assay; type: functional, organism-based; conditions: Erythrocyte; summary of the method: as §5

With `O=C(Cn1nnc(-c2cccc([N+](=O)[O-])c2)n1)N1CCN(c2ccnc3cc(Cl)ccc23)CC1` the IC50 [1] was 7.1 µM, the Activity [2] was “Non-Toxic” and the Activity [3] was “Non-Toxic”. For the same compound, the Activity [4] was “Non-Toxic”, the Activity [5] was “inactive” and the Activity [6] was “Active”. For the same compound, the selectivity ratio [7] was 223, the Activity [8] was “Non-Toxic” and the IC50 [9] was 7.51 µM. For the same compound, the selectivity ratio [10] was 223, the Activity [11] was “Active” and the Kd [12] was 0.006 s⁻¹. For the same compound, the Activity [13] was “Non-Toxic”, the inhibition at 100 µM [14] was > 50% and the Activity [15] was “Active”. The IC50 [16] was 2.15 µM.

For `Clc1ccc2c(N3CCN(CCCn4nnc(-c5ccc(Br)cc5)n4)CC3)ccnc2c1`, the IC50 [1] was 1.5 µM, the Activity [2] was “Non-Toxic” and the Activity [3] was “Non-Toxic”. The Activity [4] was “Non-Toxic”, the Activity [17] was “Active” and the Activity [18] was “Active”. For the same compound, the Activity [6] was “inactive”, the selectivity ratio [7] was 178 and the Activity [8] was “Non-Toxic”. The IC50 [9] was 2.27 µM, the Activity [19] was “Active” and the selectivity ratio [10] was 128. The Activity [20] was ~22%, the Kd [12] was 0.191 s⁻¹ and the Activity [13] was “Non-Toxic”. For the same compound, the inhibition at 100 µM [14] was > 50%, the Activity [21] was “Active” and the IC50 [16] was 2.81 µM.
